According to ChEMBL document CHEMBL3046702, “Herbicidal, plant growth inhibitory, and cytotoxic activities of bismuthines containing aromatic heterocycles” (J Agric Food Chem, 2003):
Active and inactive are the calls of the source. The rule behind the calls is not given here.

How the values were obtained:
[1] = test system: Lactuca sativa; experiment: Herbicidal activity against Lactuca sativa var.Roman (lettuce) seedlings assessed as seed germination rate at 3 uM after 48 hr relative to control; type: functional, organism-based
[2] = test system: Lactuca sativa; experiment: Herbicidal activity against Lactuca sativa var.Roman (lettuce) seedlings assessed as root length at 5 uM after 120 hr (reference value: 18 to 19 mm); type: functional, organism-based
[3] = test system: Lolium multiflorum; experiment: Herbicidal activity against Lolium multiflorum var. Gulf (Italian ryegrass) seedlings assessed as shoot length rate at 10 uM after 48 hr relative to control; type: functional, organism-based
In short: (§1)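 Italian ryegrass seedlings grown with 0, 0.5, 1, 3, 5, 7.5 or 10 µM of each bismuthine. Shoot and root lengths were measured at 48 h and expressed as a percentage of the average untreated control length.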

[4] = test system: Trifolium pratense; experiment: Herbicidal activity against Trifolium pratense var. Kenland (red clover) seedlings assessed as partial inhibition of hypocotyle growth up to 15 uM after 48 hr; type: functional, organism-based
[5] = test system: Lolium multiflorum; experiment: Herbicidal activity against Lolium multiflorum var. Gulf (Italian ryegrass) seedlings assessed as root length rate at 0.5 uM after 48 hr relative to control; type: functional, organism-based; in short: as §1
[6] = test system: Radical scavenging activity; experiment: Antioxidant activity assessed as DPPH free radical scavenging activity at 5 to 100 uM after 30 min by TLC autographic assay; type: functional
[7] = test system: Lactuca sativa; experiment: Herbicidal activity against Lactuca sativa var.Roman (lettuce) seedlings assessed as seed germination rate at 0.5 uM after 48 hr relative to control; type: functional, organism-based
[8] = test system: Lolium multiflorum; experiment: Herbicidal activity against Lolium multiflorum var. Gulf (Italian ryegrass) seedlings assessed as shoot length rate at 3 uM after 48 hr relative to control; type: functional, organism-based; in short: as §1
[9] = test system: Lactuca sativa; experiment: Herbicidal activity against Lactuca sativa var.Roman (lettuce) seedlings assessed as seed germination rate at 5 uM after 48 hr relative to control; type: functional, organism-based
[10] = test system: Lactuca sativa; experiment: Herbicidal activity against Lactuca sativa var.Roman (lettuce) seedlings assessed as root length at 10 uM after 120 hr (reference value: 18 to 19 mm); type: functional, organism-based
[11] = test system: Lactuca sativa; experiment: Herbicidal activity against Lactuca sativa var.Roman (lettuce) seedlings assessed as root length at 75 uM after 120 hr (reference value: 18 to 19 mm); type: functional, organism-based
[12] = test system: Lolium multiflorum; experiment: Herbicidal activity against Lolium multiflorum var. Gulf (Italian ryegrass) seedlings assessed as root length rate at 3 uM after 48 hr relative to control; type: functional, organism-based; in short: as §1
[13] = test system: Lactuca sativa; experiment: Herbicidal activity against Lactuca sativa var.Roman (lettuce) seedlings assessed as shoot length at 75 uM after 120 hr (reference value: 27 to 31 mm); type: functional, organism-based
[14] = test system: Lolium multiflorum; experiment: Herbicidal activity against Lolium multiflorum var. Gulf (Italian ryegrass) seedlings assessed as root length rate at 1 uM after 48 hr relative to control; type: functional, organism-based; in short: as §1
[15] = test system: Trifolium pratense; experiment: Herbicidal activity against Trifolium pratense var. Kenland (red clover) assessed as inhibition of seed respiration during germination after 72 hr by polarographic analysis; type: functional, organism-based; conditions: for IC50: read-out: I50
In short: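 Red clover seeds were exposed to the bismuthines during germination, with respiration followed over the imbibition time. Values were taken at 72 h as the concentration giving 50% inhibition of seed respiration, using means of three experiments.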

[16] = test system: Lactuca sativa; experiment: Herbicidal activity against Lactuca sativa var.Roman (lettuce) seedlings assessed as root length at 25 uM after 120 hr (reference value: 18 to 19 mm); type: functional, organism-based
[17] = test system: Lactuca sativa; experiment: Herbicidal activity against Lactuca sativa var.Roman (lettuce) seedlings assessed as inhibition of seed germination at 5 uM after 48 hr; type: functional, organism-based
[18] = test system: Lactuca sativa; experiment: Herbicidal activity against Lactuca sativa var.Roman (lettuce) seedlings assessed as seed germination rate at 1 uM after 48 hr relative to control; type: functional, organism-based
[19] = test system: Lolium multiflorum; experiment: Herbicidal activity against Lolium multiflorum var. Gulf (Italian ryegrass) seedlings assessed as root length rate at 10 uM after 48 hr relative to control; type: functional, organism-based; in short: as §1
[20] = test system: Lactuca sativa; experiment: Herbicidal activity against Lactuca sativa var.Roman (lettuce) seedlings assessed as partial inhibition of hypocotyle growth up to 10 uM after 48 hr; type: functional, organism-based
[21] = test system: Lolium multiflorum; experiment: Herbicidal activity against Lolium multiflorum var. Gulf (Italian ryegrass) seedlings assessed as shoot length rate at 5 uM after 48 hr relative to control; type: functional, organism-based; in short: as §1
[22] = test system: Lactuca sativa; experiment: Herbicidal activity against Lactuca sativa var.Roman (lettuce) seedlings assessed as root length at 50 uM after 120 hr (reference value: 18 to 19 mm); type: functional, organism-based
[23] = test system: Lactuca sativa; experiment: Herbicidal activity against Lactuca sativa var.Roman (lettuce) seedlings assessed as shoot length at 5 uM after 120 hr (reference value: 27 to 31 mm); type: functional, organism-based
[24] = test system: Radical scavenging activity; experiment: Antioxidant activity assessed as DPPH free radical scavenging activity at 5 to 100 uM after 30 min by spectrophotometric analysis; type: functional
In short: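 DPPH reduction by the compounds was read spectrophotometrically at 517 nm after 30 min. 100% DMSO served as the blank and quercetin as the reference scavenger.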

[25] = test system: Lactuca sativa; experiment: Herbicidal activity against Lactuca sativa var.Roman (lettuce) seedlings assessed as seed germination rate at 7.5 uM after 48 hr relative to control; type: functional, organism-based
[26] = test system: Lactuca sativa; experiment: Herbicidal activity against Lactuca sativa var.Roman (lettuce) seedlings assessed as growth inhibition at 5 uM after 120 hr; type: functional, organism-based
[27] = test system: Lolium multiflorum; experiment: Herbicidal activity against Lolium multiflorum var. Gulf (Italian ryegrass) seedlings assessed as shoot length rate at 0.5 uM after 48 hr relative to control; type: functional, organism-based; in short: as §1
[28] = test system: Lolium multiflorum; experiment: Herbicidal activity against Lolium multiflorum var. Gulf (Italian ryegrass) seedlings assessed as shoot length rate at 7.5 uM after 48 hr relative to control; type: functional, organism-based; in short: as §1
[29] = test system: Physalis ixocarpa; experiment: Herbicidal activity against Physalis ixocarpa assessed as inhibition of seed respiration during germination after 72 hr by polarographic analysis; type: functional, organism-based
[30] = test system: Lolium multiflorum; experiment: Herbicidal activity against Lolium multiflorum var. Gulf (Italian ryegrass) assessed as inhibition of seed respiration during germination after 72 hr by polarographic analysis; type: functional, organism-based
[31] = test system: Lactuca sativa; experiment: Herbicidal activity against Lactuca sativa var.Roman (lettuce) seedlings assessed as shoot length at 10 uM after 120 hr (reference value: 27 to 31 mm); type: functional, organism-based
[32] = test system: Lactuca sativa; experiment: Herbicidal activity against Lactuca sativa var.Roman (lettuce) seedlings assessed as seed germination rate at 10 uM after 48 hr relative to control; type: functional, organism-based
[33] = test system: Lolium multiflorum; experiment: Herbicidal activity against Lolium multiflorum var. Gulf (Italian ryegrass) seedlings assessed as root length rate at 5 uM after 48 hr relative to control; type: functional, organism-based; in short: as §1
[34] = test system: Lolium multiflorum; experiment: Herbicidal activity against Lolium multiflorum var. Gulf (Italian ryegrass) seedlings assessed as root length rate at 7.5 uM after 48 hr relative to control; type: functional, organism-based; in short: as §1
[35] = test system: Lolium multiflorum; experiment: Herbicidal activity against Lolium multiflorum var. Gulf (Italian ryegrass) seedlings assessed as shoot length rate at 1 uM after 48 hr relative to control; type: functional, organism-based; in short: as §1
[36] = test system: Phaseolus vulgaris; experiment: Herbicidal activity against Phaseolus vulgaris assessed as inhibition of mitochondrial oxygen uptake; type: functional, organism-based; conditions: read-out: I50
[37] = test system: Lolium multiflorum; experiment: Herbicidal activity against Lolium multiflorum var. Gulf (Italian ryegrass) assessed as inhibition of seed germination after 48 hr; type: functional, organism-based; conditions: read-out: I50
[38] = test system: Lactuca sativa; experiment: Herbicidal activity against Lactuca sativa var.Roman (lettuce) assessed as inhibition of seed germination after 48 hr; type: functional, organism-based; conditions: read-out: I50
[39] = test system: Artemia salina; experiment: Toxicity in Artemia salina (brine shrimp) larvae assessed as mortality; type: organism-based; conditions: in vivo
In short: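 Brine shrimp lethality test on *Artemia salina* larvae, run across several concentrations up to a top level of 1000 µM. Mortality was scored at each concentration, and LC50 values in µM were derived from the concentration–mortality data.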

[40] = test system: Trifolium pratense; experiment: Herbicidal activity against Trifolium pratense var. Kenland (red clover) assessed as inhibition of seed germination after 48 hr; type: functional, organism-based; conditions: read-out: I50

Work on “TRIS(1-METHYL-2-PYRROLYL)BISMUTH [listing 1 of 2 here]” yielded an Activity [1] of 80%, an Activity [2] of 30 mm and an Activity [3] of 28%. For the same molecule, the “growth inhibition (GI)” value [4] was “Active”, the Activity [5] was 112% and the Activity [6] was “inactive”. The Activity [7] was 85%, the Activity [8] was 82% and the Activity [9] was 76%. It also gave an Activity [10] of 11 mm, an Activity [11] of 0 mm and an Activity [12] of 76%. For the same molecule, the Activity [13] was 0 mm, the Activity [14] was 78% and the inhibition [15] was “Dose-dependent effect”. The Activity [16] was 0 mm, the inhibition [17] was “Active” and the Activity [18] was 85%. The Activity [19] was 34%, the “growth inhibition (GI)” value [20] was “Active” and the Activity [21] was 66%. For the same molecule, the Activity [22] was 0 mm, the Activity [23] was 29 mm and the Activity [24] was “Active”. The Activity [25] was 65%, the inhibition [26] was 30% and the Activity [27] was 93%. For the same molecule, the Activity [28] was 64%, the inhibition [29] was “Active” and the inhibition [30] was “inactive”. It also gave an Activity [31] of 9 mm, an Activity [32] of 60% and an Activity [33] of 46%. It also gave an Activity [34] of 60% and an Activity [35] of 84%.

With `O=c1c(O)c(-c2ccc(O)c(O)c2)oc2cc(O)cc(O)c12` the Activity [24] was “Active”.

For “TRIS(1-METHYL-2-PYRROLYL)BISMUTH [listing 2 of 2 here]”, the IC50 [15] was 8.4 µM, the IC50 [36] was 17.1 µM and the IC50 [37] was 33.8 µM. For the same molecule, the IC50 [38] was 34 µM, the LC50 [39] was 638 µM and the IC50 [40] was 7.5 µM.

In the case of TRIS(2-THIENYL)BISMUTH, the IC50 [15] is reported as 13.5 µM, the IC50 [36] is reported as 35 µM and the IC50 [37] is reported as 36 µM. It also gave an IC50 [38] of 49.7 µM, an LC50 [39] greater than 1000 µM and an IC50 [40] of 12.4 µM.
